Laboratory results taken from publication PMC7452071 (Acta Pharmaceutica Sinica. B, 2019).
Read-outs that look alike come from different tables or passages of the source.

Columns and labels:
TOP1 = TOP1 (Bos taurus, UniProt F1MN93); assay: TOP1-mediated pBR322 DNA relaxation assay; assay type: biochemical; details: 100 μmol/L
γH2AX in HCT116 cells = assay: Western blot for γH2AX; assay type: cell-based, human; details: 0.5 and 5 μmol/L, 24 h
In short: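 HCT116 seeded at 35 × 10^4 cells/well, treated 24 h with test compound or vehicle. Cells washed in cold PBS, lysed 30 min on ice in RIPA with protease and phosphatase inhibitors, protein quantified by BCA. 30 μg resolved by SDS-PAGE, transferred to PVDF, blocked 2 h in 5% BSA, primary antibody overnight at 4 °C, secondary 1.5 h, infrared imaging.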

A549 (lung cancer) = assay: In vitro cell viability assay; assay type: cell-based; details: Homo sapiens, A549, 48 h, read-out: IC50 A549
[1] = system: HCT116, MCF-7 and A549 cell lines; assay: In vitro cell viability assay; assay type: cell-based; details: Homo sapiens, read-out: IC50 range against the three tested cell lines
In short: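 Cells were grown in 10% FBS at 37 °C, 5% CO2, seeded in DMEM and held 24 h to 60%–70% confluency. They were then exposed to graded test compound concentrations or vehicle for 48 h. 10% CCK8 was added for 1–4 h at 37 °C and absorbance read at 450. IC50 was computed by the Logit method; three experiments.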

[2] = biological target: human recombinant HDAC1 enzyme (Homo sapiens, UniProt Q13547); assay: HDACs activity assay, HDAC1; assay type: biochemical
Sequence of human recombinant HDAC1 enzyme (Q13547 whole entry): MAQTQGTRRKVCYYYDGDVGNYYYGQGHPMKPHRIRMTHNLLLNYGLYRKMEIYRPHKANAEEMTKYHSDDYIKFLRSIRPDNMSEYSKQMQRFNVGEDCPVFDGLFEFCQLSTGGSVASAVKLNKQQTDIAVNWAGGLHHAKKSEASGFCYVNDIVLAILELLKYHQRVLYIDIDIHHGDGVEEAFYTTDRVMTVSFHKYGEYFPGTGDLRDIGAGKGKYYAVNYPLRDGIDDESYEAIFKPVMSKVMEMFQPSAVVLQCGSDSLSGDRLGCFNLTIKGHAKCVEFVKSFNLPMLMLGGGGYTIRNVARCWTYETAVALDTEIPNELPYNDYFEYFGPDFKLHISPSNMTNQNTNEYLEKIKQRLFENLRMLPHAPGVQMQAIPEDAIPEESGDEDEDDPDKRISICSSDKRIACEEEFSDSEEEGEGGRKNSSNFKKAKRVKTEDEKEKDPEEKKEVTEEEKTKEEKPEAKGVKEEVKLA

MCF-7 (breast cancer) = assay: In vitro cell viability assay; assay type: cell-based; details: Homo sapiens, MCF7, 48 h, read-out: IC50 MCF-7
TOP2α = TOP2α (Homo sapiens, UniProt P11388); assay: TOP2-mediated pBR322 DNA relaxation assay; assay type: biochemical
Sequence of TOP2α (P11388 whole entry): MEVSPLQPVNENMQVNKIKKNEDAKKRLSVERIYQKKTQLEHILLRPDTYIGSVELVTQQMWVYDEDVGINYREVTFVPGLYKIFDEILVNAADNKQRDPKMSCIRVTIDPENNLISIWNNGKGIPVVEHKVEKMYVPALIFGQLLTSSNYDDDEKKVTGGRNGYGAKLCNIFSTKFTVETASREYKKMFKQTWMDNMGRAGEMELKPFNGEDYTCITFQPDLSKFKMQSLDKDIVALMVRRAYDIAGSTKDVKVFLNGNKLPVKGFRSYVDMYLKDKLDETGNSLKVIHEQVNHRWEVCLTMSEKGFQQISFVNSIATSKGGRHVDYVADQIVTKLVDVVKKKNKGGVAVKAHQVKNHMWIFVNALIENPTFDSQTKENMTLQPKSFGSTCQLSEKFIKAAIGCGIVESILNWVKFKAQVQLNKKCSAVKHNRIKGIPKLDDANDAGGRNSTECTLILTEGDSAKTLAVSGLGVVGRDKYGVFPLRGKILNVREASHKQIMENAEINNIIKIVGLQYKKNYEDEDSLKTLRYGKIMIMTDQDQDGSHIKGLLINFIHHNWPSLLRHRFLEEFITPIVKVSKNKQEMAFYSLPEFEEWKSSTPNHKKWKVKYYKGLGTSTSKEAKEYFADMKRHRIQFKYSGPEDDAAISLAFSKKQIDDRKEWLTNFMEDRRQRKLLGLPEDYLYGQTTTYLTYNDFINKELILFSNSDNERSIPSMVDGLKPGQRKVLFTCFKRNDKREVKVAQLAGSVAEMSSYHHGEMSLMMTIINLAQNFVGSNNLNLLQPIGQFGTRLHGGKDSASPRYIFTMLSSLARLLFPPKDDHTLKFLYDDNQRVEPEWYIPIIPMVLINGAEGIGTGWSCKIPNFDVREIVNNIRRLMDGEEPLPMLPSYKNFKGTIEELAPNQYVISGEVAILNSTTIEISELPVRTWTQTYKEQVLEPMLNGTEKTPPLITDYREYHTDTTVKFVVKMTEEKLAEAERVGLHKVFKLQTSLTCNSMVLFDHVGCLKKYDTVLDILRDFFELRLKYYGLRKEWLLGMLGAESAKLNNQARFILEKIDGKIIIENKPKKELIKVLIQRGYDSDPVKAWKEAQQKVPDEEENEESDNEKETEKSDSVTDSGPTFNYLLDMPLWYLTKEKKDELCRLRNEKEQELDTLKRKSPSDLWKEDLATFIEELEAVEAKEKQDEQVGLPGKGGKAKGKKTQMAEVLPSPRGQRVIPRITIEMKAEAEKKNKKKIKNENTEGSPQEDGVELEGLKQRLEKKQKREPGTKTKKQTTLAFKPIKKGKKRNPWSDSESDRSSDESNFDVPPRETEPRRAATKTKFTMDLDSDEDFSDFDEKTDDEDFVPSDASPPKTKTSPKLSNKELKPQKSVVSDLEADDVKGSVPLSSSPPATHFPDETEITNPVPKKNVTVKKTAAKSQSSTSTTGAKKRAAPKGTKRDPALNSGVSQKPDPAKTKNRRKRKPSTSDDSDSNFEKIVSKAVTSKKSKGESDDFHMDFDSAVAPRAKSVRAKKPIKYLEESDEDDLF

HCT116 (colon cancer) = assay: In vitro cell viability assay; assay type: cell-based; details: Homo sapiens
HCT116 xenograft = assay: In vivo tumor growth inhibition assay against HCT116 xenograft; details: bid
[3] = In vitro metabolic stability in mice liver microsomes; assay type: in vitro ADME; details: female, ICR, mouse, liver microsomes, pH 7.4
[4] = system: hematological cell lines (HL60, K562 and HEL); assay: Antiproliferative activity, hematological cell lines together; assay type: cell-based; details: read-out: IC50 range toward hematological cell lines
[5] = HCT-116, 48 h, read-out: IC50 HCT116

Sequence of TOP1 (F1MN93 1-767): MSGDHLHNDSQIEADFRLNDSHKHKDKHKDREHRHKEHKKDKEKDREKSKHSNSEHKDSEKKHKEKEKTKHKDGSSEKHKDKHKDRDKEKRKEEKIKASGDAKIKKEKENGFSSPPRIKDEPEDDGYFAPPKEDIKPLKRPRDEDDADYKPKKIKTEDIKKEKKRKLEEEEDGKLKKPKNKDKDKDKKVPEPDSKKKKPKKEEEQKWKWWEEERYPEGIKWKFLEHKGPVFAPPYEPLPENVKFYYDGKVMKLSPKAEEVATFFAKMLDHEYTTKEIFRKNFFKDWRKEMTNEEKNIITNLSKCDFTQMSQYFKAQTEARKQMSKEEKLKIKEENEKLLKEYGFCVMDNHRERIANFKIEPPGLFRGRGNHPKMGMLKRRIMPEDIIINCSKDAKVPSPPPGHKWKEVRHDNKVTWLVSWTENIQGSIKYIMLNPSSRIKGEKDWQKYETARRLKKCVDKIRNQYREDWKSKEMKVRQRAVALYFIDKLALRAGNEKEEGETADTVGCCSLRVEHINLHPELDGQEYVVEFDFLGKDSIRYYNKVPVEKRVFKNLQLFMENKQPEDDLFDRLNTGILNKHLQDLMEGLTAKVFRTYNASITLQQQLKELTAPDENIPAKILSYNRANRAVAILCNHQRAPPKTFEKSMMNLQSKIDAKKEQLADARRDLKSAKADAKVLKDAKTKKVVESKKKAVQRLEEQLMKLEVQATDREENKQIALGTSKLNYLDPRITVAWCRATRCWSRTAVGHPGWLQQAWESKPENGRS

Molecule | IC50 (A549 (lung cancer)) [nM] | IC50 [2] [nM] | IC50 (MCF-7 (breast cancer)) [nM] | TOP2 inhibitory activity (relaxation assay) (TOP2α; 100 μmol/L) | IC50 (HCT116 (colon cancer); [5]) [nM] | other results
CC[C@@]1(O)C(=O)OCc2c1cc1n(c2=O)Cc2cc3ccccc3nc2-1 [CPT, Camptothecin] | – | – | – | – | – | TOP1 relaxation activity (supercoiled DNA band) (TOP1): obviously supercoiled DNA accumulation
O=C(CCCCCCC(=O)Nc1ccccc1)NO [Compound 1, vorinostat] | – | – | – | – | – | Expression of γH2AX (γH2AX in HCT116 cells): no increase
CN1c2ccccc2C(=O)N2[C@H](C(=O)NCCCCCCC(=O)NO)Cc3c([nH]c4ccccc34)[C@@H]12 [Compound 20a, (7S,13bS)-N-(7-(Hydroxyamino)-7-oxoheptyl)-14-methyl-5-oxo-5,7,8,13,13b,14-hexahydroindolo[2′,3′:3,4]pyrido[2,1-b]quinazoline-7-carboxamide] | 27000 ± 2100 | 27 ± 2.3 | 15000 ± 2500 | inactive | 7200 ± 520 | IC50 [1]: 7200 to 27000 nM
CN1c2ccccc2C(=O)N2[C@H](C(=O)NCCCCCC(=O)NO)Cc3c([nH]c4ccccc34)[C@@H]12 [Compound 20b, (7S,13bS)-N-(6-(Hydroxyamino)-6-oxohexyl)-14-methyl-5-oxo-5,7,8,13,13b,14-hexahydroindolo[2′,3′:3,4]pyrido[2,1-b]quinazoline-7-carboxamide] | > 50000 | 53 ± 4.5 | > 50000 | inactive | 11000 ± 1300 | –
CN1c2ccccc2C(=O)N2[C@H](C(=O)Nc3ccc(/C=C/C(=O)NO)cc3)Cc3c([nH]c4ccccc34)[C@@H]12 [Compound 25a, (7S,13bS)-N-(4-((E)-3-(Hydroxyamino)-3-oxoprop-1-en-1-yl)phenyl)-14-methyl-5-oxo-5,7,8,13,13b,14-hexahydroindolo[2′,3′:3,4]pyrido[2,1-b]quinazoline-7-carboxamide] | 10000 ± 1200 | 89 ± 6.2 | 3000 ± 250 | remarkable TOP2 inhibitory activities | 630 ± 520 | Tumor growth inhibition (TGI) (HCT116 xenograft; 20 mg/kg, i.p., 14 consecutive days): 2.2%; half-life at 1 μmol/L [3]: 9.86 min; TOP2 inhibitory activity (relaxation assay) (TOP2α; 50 μmol/L): remarkable TOP2 inhibitory activities; IC50 [4]: 340 to 1000 nM
CN1c2ccccc2C(=O)N2[C@H](C(=O)Nc3cccc(/C=C/C(=O)NO)c3)Cc3c([nH]c4ccccc34)[C@@H]12 [Compound 25b, (7S,13bS)-N-(3-((E)-3-(Hydroxyamino)-3-oxoprop-1-en-1-yl)phenyl)-14-methyl-5-oxo-5,7,8,13,13b,14-hexahydroindolo[2′,3′:3,4]pyrido[2,1-b]quinazoline-7-carboxamide] | 15000 ± 1400 | 31 ± 2.3 | 2200 ± 180 | remarkable TOP2 inhibitory activities | 520 ± 360 | TOP2 inhibitory activity (relaxation assay) (TOP2α; 50 μmol/L): remarkable TOP2 inhibitory activities
CN1c2ccc(F)cc2C(=O)N2[C@H](C(=O)Nc3ccc(C(=O)Nc4ccccc4N)cc3)Cc3c([nH]c4ccccc34)[C@@H]12 [Compound 30b, (7S,13bS)-N-(4-((2-Aminophenyl)carbamoyl)phenyl)-3-fluoro-14-methyl-5-oxo-5,7,8,13,13b,14-hexahydroindolo[2′,3′:3,4]pyrido[2,1-b]quinazoline-7-carboxamide] | 7900 ± 680 | 180 ± 20 | > 50000 | – | 2400 ± 220 | IC50 (HCT116 (colon cancer); HCT-116, read-out: IC50 HCT116): 3600 nM
CN1c2ccccc2C(=O)N2[C@H](C(=O)Nc3ccc(C(=O)NO)cc3)Cc3c([nH]c4ccccc34)[C@@H]12 [Compound 32, (7S,13bS)-N-(4-(Hydroxycarbamoyl)phenyl)-14-methyl-5-oxo-5,7,8,13,13b,14-hexahydroindolo[2′,3':3,4]pyrido[2,1-b]quinazoline-7-carboxamide] | 11000 ± 1200 | 260 ± 24 | 13000 ± 1400 | remarkable TOP2 inhibitory activities | 2200 ± 180 | TOP2 inhibitory activity (relaxation assay) (TOP2α; 50 μmol/L): remarkable TOP2 inhibitory activities
CN1c2ccccc2C(=O)N2[C@@H](C(=O)Nc3ccc(/C=C/C(=O)NO)cc3)Cc3c([nH]c4ccccc34)[C@H]12 [ent-25a, (7R,13bR)-N-(4-((E)-3-(Hydroxyamino)-3-oxoprop-1-en-1-yl)phenyl)-14-methyl-5-oxo-5,7,8,13,13b,14-hexahydroindolo[2′,3′:3,4]pyrido[2,1-b]quinazoline-7-carboxamide] | 2800 ± 220 | 18 ± 1.6 | 1600 ± 140 | – | 530 ± 450 | –
CN1c2ccccc2C(=O)N2[C@@H](C(=O)Nc3cccc(/C=C/C(=O)NO)c3)Cc3c([nH]c4ccccc34)[C@H]12 [ent-25b, (7R,13bR)-N-(3-((E)-3-(Hydroxyamino)-3-oxoprop-1-en-1-yl)phenyl)-14-methyl-5-oxo-5,7,8,13,13b,14-hexahydroindolo[2′,3′:3,4]pyrido[2,1-b]quinazoline-7-carboxamide] | 20000 ± 2400 | 10 ± 0.6 | 12000 ± 1500 | – | 3100 ± 280 | –
CN1c2ccccc2C(=O)N2[C@@H](C(=O)Nc3ccc(C(=O)Nc4ccccc4N)cc3)Cc3c([nH]c4ccccc34)[C@H]12 [ent-30a, (7R,13bR)-N-(4-((2-Aminophenyl)carbamoyl)phenyl)-14-methyl-5-oxo-5,7,8,13,13b,14-hexahydroindolo[2′,3′:3,4]pyrido[2,1-b]quinazoline-7-carboxamide] | 5400 ± 480 | 22 ± 2.1 | 17000 ± 1800 | – | 2900 ± 2000 | –
CN1c2ccccc2C(=O)N2[C@@H](C(=O)Nc3ccc(C(=O)NO)cc3)Cc3c([nH]c4ccccc34)[C@H]12 [ent-32, (7R,13bR)-N-(4-(Hydroxycarbamoyl)phenyl)-14-methyl-5-oxo-5,7,8,13,13b,14-hexahydroindolo[2′,3′:3,4]pyrido[2,1-b]quinazoline-7-carboxamide] | 12000 ± 1500 | 10 ± 0.8 | 5300 ± 500 | – | 1600 ± 130 | –
Evodiamine [Compound 6, reference compound] | – | – | – | – | – | Tumor growth inhibition (TGI) (HCT116 xenograft; 150 mg/kg, p.o., 21 days (dose of the combination not given)): 45.53%; Expression of γH2AX (γH2AX in HCT116 cells): no increase
